Experimental data taken from ChEMBL document CHEMBL1142942, “Polybrominated diphenyl ethers from the Indonesian sponge Lamellodysidea herbacea” (J Nat Prod, 2007).
≈ marks a conversion by molar mass, not a printed value.

What was measured:
Bacillus subtilis [1] = experiment: Antibacterial activity against Bacillus subtilis at 5 ug/disk after 24 hrs by agar-plate diffusion assay; assay type: functional; conditions: read-out: IZ
In short: (§1)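 Paper disks loaded with compound (acetone solution), 0.1 to 10 µg/disk, placed on agar plates inoculated with B. subtilis. Incubated 37 °C for 24 h, then read for zones of inhibition. All materials sterilized at 121 °C for 20 min before and after testing.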

Bacillus subtilis [2] = experiment: Antibacterial activity against Bacillus subtilis at 0.1ug/disk after 24 hrs by agar-plate diffusion assay; assay type: functional; conditions: read-out: IZ; in short: as §1
Bacillus subtilis [3] = experiment: Antibacterial activity against Bacillus subtilis at 10 ug/disk after 24 hrs by agar-plate diffusion assay; assay type: functional; conditions: read-out: IZ; in short: as §1
Bacillus subtilis [4] = experiment: Antibacterial activity against Bacillus subtilis at 1 ug/disk after 24 hrs by agar-plate diffusion assay; assay type: functional; conditions: read-out: IZ; in short: as §1
[5] = Cytotoxicity against rat NBT-T2 cells by MTT method; assay type: cell-based
In short: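 Rat bladder epithelial NBT-T2 cells exposed to compound. Viability read by MTT, and IC50 values derived from it.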

Structure (SMILES) | zone of inhibition at 5 µg/disc (Bacillus subtilis [1]) | zone of inhibition at 0.1 µg/disc (Bacillus subtilis [2]) | zone of inhibition at 10 µg/disc (Bacillus subtilis [3]) | zone of inhibition at 1 µg/disc (Bacillus subtilis [4]) | IC50 [5]
Oc1c(Br)cc(Br)cc1Oc1c(Br)ccc(Br)c1O | 20 mm | 7 mm | 20 mm | 13 mm | > 15 µg/mL
Oc1c(Br)cc(Br)cc1Oc1c(O)c(Br)c(Br)c(Br)c1Br | 12 mm | 6 mm | 12 mm | 7 mm | > 15 µg/mL
COc1c(Br)cc(Br)c(Br)c1Oc1cc(Br)cc(Br)c1O | 10 mm | 6 mm | 13 mm | 7 mm | –
COc1ccc(Br)cc1Oc1c(Br)c(Br)cc(Br)c1OC | 0 mm | 0 mm | 0 mm | 0 mm | –
Oc1cc(Br)ccc1Oc1cc(Br)cc(Br)c1O | 7 mm | 0 mm | 13 mm | 0 mm | 8.5 µg/mL (≈ 19.4 µM)
COc1c(Br)cc(Br)cc1Oc1c(O)c(Br)c(Br)c(Br)c1Br | 10 mm | 0 mm | 13 mm | 10 mm | > 15 µg/mL
COc1c(Br)c(Br)cc(Br)c1Oc1cc(Br)cc(Br)c1O | 9 mm | 6 mm | 9 mm | 9 mm | –
COc1cc(Br)cc(Br)c1Oc1cc(Br)cc(Br)c1OC | 0 mm | 0 mm | 0 mm | 0 mm | –
Oc1cc(Br)c(Br)c(Br)c1Oc1cc(Br)cc(Br)c1O | 13 mm | 7 mm | 16 mm | 10 mm | > 15 µg/mL
COc1c(Br)cc(Br)cc1Oc1ccc(Br)cc1Br | 0 mm | 0 mm | 0 mm | 0 mm | –
COc1c(Br)cc(Br)cc1Oc1c(O)cc(Br)c(Br)c1Br | 10 mm | 6 mm | 10 mm | 9 mm | 2.8 µg/mL (≈ 4.58 µM)
COc1c(Br)cc(Br)cc1Oc1c(Br)cc(Br)c(Br)c1OC | 0 mm | 0 mm | 0 mm | 0 mm | –
Oc1ccccc1Oc1c(O)cc(Br)cc1Br | 10 mm | 6 mm | 14 mm | 8 mm | > 15 µg/mL
Oc1c(Br)cccc1Oc1cc(Br)c(Br)c(Br)c1O | 8 mm | 0 mm | 13 mm | 0 mm | > 15 µg/mL
COc1c(Br)c(Br)c(Br)c(Br)c1Oc1cc(Br)cc(Br)c1O | 0 mm | 0 mm | 0 mm | 0 mm | –
COc1c(Br)cc(Br)cc1Oc1c(Br)ccc(Br)c1OC | 0 mm | 0 mm | 0 mm | 0 mm | –
Oc1ccc(Br)cc1Oc1c(O)ccc(Br)c1Br | 16 mm | 7 mm | 18 mm | 13 mm | > 15 µg/mL
COc1ccc(Br)cc1Oc1c(OC)ccc(Br)c1Br | 0 mm | 0 mm | 0 mm | 0 mm | –
Oc1cc(Br)cc(Br)c1Oc1cc(Br)cc(Br)c1O | 16 mm | 0 mm | 18 mm | 0 mm | > 15 µg/mL
Brc1cc(Br)c2c(c1)Oc1c(Br)c(Br)c(Br)c(Br)c1O2 | 13 mm | 7 mm | 14 mm | 12 mm | > 15 µg/mL
COc1cc(Br)c(Br)c(Br)c1Oc1cc(Br)cc(Br)c1O | 0 mm | 0 mm | 0 mm | 0 mm | –
COc1cc(Br)c(Br)c(Br)c1Oc1cc(Br)cc(Br)c1OC | 0 mm | 0 mm | 0 mm | 0 mm | –
Oc1ccc(Br)cc1Oc1cc(Br)cc(Br)c1O | 8 mm | 6 mm | 11 mm | 6 mm | > 15 µg/mL
Oc1c(Br)cc(Br)cc1Oc1c(Br)cc(Br)c(Br)c1O | 8 mm | 0 mm | 10 mm | 7 mm | > 15 µg/mL
COc1c(Br)cc(Br)cc1Oc1c(Br)c(Br)c(Br)c(Br)c1OC | 0 mm | 0 mm | 0 mm | 0 mm | –
COc1c(Br)cc(Br)cc1Oc1c(Br)cc(Br)c(Br)c1O | 14 mm | 6 mm | 14 mm | 11 mm | –
Oc1ccc(Br)cc1Oc1c(O)c(Br)cc(Br)c1Br | 16 mm | 7 mm | 17 mm | 8 mm | > 15 µg/mL
